Test [1] deals with T1, 5-hydroxytryptamine receptor 1A (Mus musculus, UniProt Q64264).
T1 sequence (Q64264 whole entry): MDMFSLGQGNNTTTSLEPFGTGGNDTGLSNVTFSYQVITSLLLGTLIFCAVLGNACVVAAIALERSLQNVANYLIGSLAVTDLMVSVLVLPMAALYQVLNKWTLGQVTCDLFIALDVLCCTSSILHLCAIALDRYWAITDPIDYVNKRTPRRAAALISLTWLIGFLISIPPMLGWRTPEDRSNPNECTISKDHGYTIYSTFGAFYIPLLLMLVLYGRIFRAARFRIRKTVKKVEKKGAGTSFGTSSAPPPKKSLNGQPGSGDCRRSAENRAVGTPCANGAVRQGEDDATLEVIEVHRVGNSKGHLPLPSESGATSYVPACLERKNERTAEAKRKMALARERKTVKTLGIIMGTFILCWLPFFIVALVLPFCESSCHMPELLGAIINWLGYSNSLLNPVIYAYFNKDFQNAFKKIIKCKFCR
The experiment in a line: Inhibitory activity towards 5-hydroxytryptamine 1A receptor by the displacement of [3H]8-OH-DPAT in mouse hippocampus. The test is classed as tissue-based. (In general: Displacement assays read how much labelled ligand stays bound in the presence of the test substance.)

Test [2] addresses T2, Serotonin 2 (5-HT2) receptor (Mus musculus, UniProt Q02152+P34968+P35363). The experiment in a line: Inhibitory activity towards 5-hydroxytryptamine 2 receptor by the displacement of [3H]ketanserin in mouse cerebral cortex. The test is classed as tissue-based. The method in brief: (§1)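 BALB/cBy mouse cerebral cortex, homogenized in 0.25 M sucrose; 1000g supernatant pelleted at 35000g and washed in 50 mM Tris-HCl pH 7.4. Nonspecific binding defined with 1 μM methysergide. Filtration on GF/B, scintillation counting. IC50 from computer fit of seven-point curves, averaged over 2–5 determinations.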

Test [3] deals with T2, Serotonin 2 (5-HT2) receptor. In words: Binding affinity towards 5-hydroxytryptamine 2 receptor by the displacement of [3H]-ketanserin in mouse cerebral cortex. The test is classed as tissue-based. The method in brief: as §1
The target of test [4] is T1, 5-hydroxytryptamine receptor 1A. The experiment in a line: Binding affinity towards 5-hydroxytryptamine 1A receptor by the displacement of [3H]8-OH-DPAT in mouse hippocampus. The format is tissue-based. Put shortly:
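Membranes incubated in triplicate with 1.2 nM [3H]8-OH-DPAT plus varying analogue concentrations, 30 min at 23 °C, 0.5 mL final volume. Filtered on PEI-pretreated GF/B; scintillation counting. IC50 derived from seven-point inhibition curves.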

Test [5] has as its target Serotonin 2 (5-HT2) receptor (Mus musculus) (UniProt Q02152+P34968+P35363). The experiment in a line: Hill number was determined for inhibition of [3H]ketanserin binding to 5-hydroxytryptamine 2 receptor in mouse cerebral cortex. The format is tissue-based. Put shortly: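 Hill numbers taken from seven-point inhibition curves of 0.15 nM [3H]ketanserin binding to washed mouse cortical membranes in 50 mM Tris-HCl pH 7.4, incubated 15 min at 37 °C. Nonspecific binding set with 1 μM methysergide; bound radioligand collected by filtration and counted.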

In test [6] the target is T3, 5-hydroxytryptamine receptor 1A (Mus musculus) (UniProt Q64264).
T3 sequence (whole entry): T1 sequence (Q64264 whole entry)
The note with it: Hippocampus.

In test [7] the target is T3, 5-hydroxytryptamine receptor 1A (Mus musculus). The experiment in a line: Hill number was determined for inhibition of [3H]8-OH-DPAT binding to 5-hydroxytryptamine 1A receptor in mouse hippocampus. The format is tissue-based.
For test [8], the species on record is Mus musculus. The experiment in a line: Hill number was determined for inhibition of [3H]8-OH-DPAT binding in mouse hippocampus. The format is functional. Put shortly:
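Triplicate incubations ran 30 min at 23 °C with 1.2 nM [3H]8-OH-DPAT over varying analogue concentrations, followed by filtration on polyethylenimine-treated GF/B filters and scintillation counting. Inhibition curves had seven points.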

Test [9] is filed under the species Mus musculus. In words: Hill number was determined for inhibition of [3H]ketanserin binding in mouse cerebral cortex. The test is classed as tissue-based. Put shortly:
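Cerebral cortex from adult BALB/cBy mice was homogenised in ice-cold 0.25 M sucrose pH 7.4. The 1000g supernatant was washed at 35000g in 50 mM Tris-HCl pH 7.4. Triplicate incubations ran 15 min at 37 °C with 0.15 nM [3H]ketanserin and varying analogue concentrations, final 2 mL. Nonspecific binding was set with 1 μM methysergide, and bound ligand was filtered on GF/B and counted by scintillation. Inhibition curves had seven points.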

The text below walks through data of ChEMBL document CHEMBL1124958 (J Med Chem, 1990).

One may read the IC50 as the concentration needed to halve the response being measured. The Ki is a measure of affinity in units of concentration, obtained from inhibition or displacement. One may read the Hill coefficient as a measure of the steepness of the concentration-response curve.

Sequence of Serotonin 2 (5-HT2) receptor (Mus musculus) (P34968 whole entry, looked up): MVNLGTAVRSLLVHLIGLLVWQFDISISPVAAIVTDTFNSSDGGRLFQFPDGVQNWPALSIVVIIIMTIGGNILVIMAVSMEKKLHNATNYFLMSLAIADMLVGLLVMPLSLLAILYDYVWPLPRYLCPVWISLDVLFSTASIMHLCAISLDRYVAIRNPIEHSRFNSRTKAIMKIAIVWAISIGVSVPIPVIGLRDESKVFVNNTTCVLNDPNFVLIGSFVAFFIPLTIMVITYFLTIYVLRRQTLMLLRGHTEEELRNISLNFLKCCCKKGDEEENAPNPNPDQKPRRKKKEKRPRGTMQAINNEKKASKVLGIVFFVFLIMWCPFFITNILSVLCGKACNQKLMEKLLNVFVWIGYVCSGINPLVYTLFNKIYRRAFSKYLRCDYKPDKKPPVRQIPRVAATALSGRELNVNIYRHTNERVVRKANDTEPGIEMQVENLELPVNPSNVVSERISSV
Sequence of Serotonin 2 (5-HT2) receptor (Mus musculus) (P35363 whole entry, looked up): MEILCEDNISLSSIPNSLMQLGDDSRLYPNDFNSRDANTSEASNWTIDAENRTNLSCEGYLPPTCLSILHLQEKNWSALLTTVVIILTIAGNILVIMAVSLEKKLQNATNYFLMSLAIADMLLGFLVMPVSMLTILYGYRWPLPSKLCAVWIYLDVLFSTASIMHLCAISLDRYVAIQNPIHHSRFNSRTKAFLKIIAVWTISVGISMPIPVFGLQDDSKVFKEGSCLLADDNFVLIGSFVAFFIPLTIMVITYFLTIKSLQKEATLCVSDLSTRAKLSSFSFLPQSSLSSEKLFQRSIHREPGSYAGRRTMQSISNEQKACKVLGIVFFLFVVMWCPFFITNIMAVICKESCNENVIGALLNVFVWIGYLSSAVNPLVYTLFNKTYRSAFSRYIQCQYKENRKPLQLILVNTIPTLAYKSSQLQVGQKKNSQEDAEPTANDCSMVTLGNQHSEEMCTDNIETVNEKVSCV
Sequence of Serotonin 2 (5-HT2) receptor (Mus musculus) (Q02152 whole entry, looked up): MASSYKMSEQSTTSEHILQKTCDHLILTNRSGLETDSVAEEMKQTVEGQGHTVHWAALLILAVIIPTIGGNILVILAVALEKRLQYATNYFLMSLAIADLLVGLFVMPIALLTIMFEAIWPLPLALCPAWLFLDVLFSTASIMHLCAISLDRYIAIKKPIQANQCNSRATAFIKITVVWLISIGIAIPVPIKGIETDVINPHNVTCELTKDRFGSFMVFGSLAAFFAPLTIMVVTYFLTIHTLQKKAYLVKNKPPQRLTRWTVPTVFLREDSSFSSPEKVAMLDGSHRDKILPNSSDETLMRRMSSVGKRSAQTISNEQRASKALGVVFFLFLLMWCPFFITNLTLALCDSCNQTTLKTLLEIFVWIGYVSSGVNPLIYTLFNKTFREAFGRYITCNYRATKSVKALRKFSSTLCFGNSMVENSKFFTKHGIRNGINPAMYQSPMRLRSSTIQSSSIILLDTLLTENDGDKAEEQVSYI

For the compound `O=C1CC2CCC1C(N1CCCCC1)C2c1c[nH]c2ccccc12` (stereo in doubt; 10a) [listing 1 of 2 here], the IC50 is 86 µM in test [1] and 5 µM in [2]. Further, the figures for the inhibition constant Ki in [3] and in [4] were 4 µM and 61 µM, respectively.

For `O=C1CC2CCC1C(N1CCCC1)C2c1c[nH]c2ccccc12` (stereo in doubt; 9a) [listing 1 of 2 here], the IC50 amounted to 46 µM in test [1] and 32 µM in test [2]. Moreover, the results for the Ki in test [3] and in test [4] were 23 µM and 32 µM, respectively.

With `O=C1CC2CCC1C(N1CCCC1)C2c1c[nH]c2ccccc12` (stereo in doubt; 9a) [listing 2 of 2 here], the Hill coefficient stood at 0.9 in test [5] and 0.95 in test [6].

As for `O=C1CC2CCC1C(N1CCCCC1)C2c1c[nH]c2ccccc12` (stereo in doubt; 10b) [listing 1 of 2 here], the Hill coefficient in test [5] was 0.9; in test [7] it was 0.88.

On to `NCCc1c[nH]c2ccc(O)cc12` [SEROTONIN], for which the Hill coefficient turned out to be 0.75 in the test listed under Mus musculus [8] and 0.85 in the test filed under Mus musculus [9].

For `O=C1CC2CCC1C(N1CCCCC1)C2c1c[nH]c2ccccc12` (stereo in doubt; 10b) [listing 2 of 2 here], the IC50 in test [1] amounted to 160 µM; in test [2], 84 µM. In addition, the figures for the Ki in test [3] and in test [4] were 61 µM and 115 µM, respectively.

In the case of `O=C1CC2CCC1C(N1CCCC1)C2c1c[nH]c2ccccc12` (stereo in doubt; 9b) [listing 1 of 2 here], the IC50 amounted to 53 µM in test [1] and 96 µM in [2]. For the same compound, the Ki in [3] was found to be 70 µM.

`C1=CC2CCC1C(c1c[nH]c3ccccc13)C2N1CCCCC1` (stereo in doubt; 13a) [listing 1 of 2 here]: the values for the Hill coefficient in [5] and in test [7] were 1 and 0.93, respectively.

With `O=C1CC2CCC1C(N1CCCC1)C2c1c[nH]c2ccccc12` (stereo in doubt; 9b) [listing 2 of 2 here], the figures for the Hill coefficient in test [5] and in test [7] were 1 and 0.47, respectively.

On to `O=C1CC2CCC1C(N1CCCCC1)C2c1ccccc1` (stereo not drawn), for which the IC50 came out at 358 µM in test [1] and 181 µM in test [2]. Moreover, the Hill coefficient in [5] is 1.2; in [7], 0.89. The Ki in [3] came out at 132 µM; in [4], 274 µM.

Regarding `C1=CC2CCC1C(c1c[nH]c3ccccc13)C2N1CCCC1` (stereo in doubt; 12a) [listing 1 of 2 here], the IC50 was determined as 12 µM in test [1] and 19 µM in [2]. The Ki in test [3] came out at 14 µM; in test [4] it was 8.5 µM.

For `C1=CC2CCC1C(c1c[nH]c3ccccc13)C2N1CCCC1` (stereo in doubt; 12b) [listing 1 of 2 here], the Hill coefficient in [5] amounted to 0.9; in test [7] it was 0.61.

As to `C1=CC2CCC1C(c1c[nH]c3ccccc13)C2N1CCCCC1` (stereo in doubt; 13b) [listing 1 of 2 here], the half-inhibitory concentration (IC50) in test [1] stood at 89 µM; in [2], 13 µM. This compound yielded a Ki in [3] of 9 µM.

As for `C1=CC2CCC1C(c1c[nH]c3ccccc13)C2N1CCCCC1` (stereo in doubt; 13b) [listing 2 of 2 here], the Hill coefficient in test [5] stood at 0.9; in [7], 0.69.

For `C1=CC2CCC1C(c1c[nH]c3ccccc13)C2N1CCCC1` (stereo in doubt; 12a) [listing 2 of 2 here], the Hill coefficient in test [5] stood at 1; in [7] it was 0.95.

On to `O=C1CC2CCC1C(N1CCCCC1)C2c1c[nH]c2ccccc12` (stereo in doubt; 10a) [listing 2 of 2 here], for which the Hill coefficient worked out at 1 in test [5] and 1.2 in [7].

For the compound `C1=CC2CCC1C(c1c[nH]c3ccccc13)C2N1CCCCC1` (stereo in doubt; 13a) [listing 2 of 2 here], the IC50 in test [1] was 18 µM; in test [2], 10 µM. Moreover, the Ki came out at 8 µM in test [3] and 13.5 µM in [4].

For `C1=CC2CCC1C(c1c[nH]c3ccccc13)C2N1CCCC1` (stereo in doubt; 12b) [listing 2 of 2 here], the IC50 in test [1] was found to be 47 µM; in [2], 24 µM. In [3], this compound showed an inhibition constant (Ki) of 17 µM.
